Results as given in ChEMBL document CHEMBL1926582, “Bis-chalcone analogues as potent NO production inhibitors and as cytotoxic agents” (Eur J Med Chem, 2012).
Activity calls are given as the source filed them. No cut-off for these calls is given here.

Key:
A549 [1] = experiment: Cytotoxicity against human A549 cells after 3 days by SRB assay; type: functional, cell-based
Method in brief: (§1)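 Cell lines kept in RPMI-1640 with […], 0.25% sodium bicarbonate, 10% FBS and 100 µg/mL kanamycin. Freshly trypsinized cells seeded at 1500-7500 cells/well. Compounds added from DMSO-diluted stock, 3 days culture. Attached cells fixed with cold 50% TCA, stained with 0.4% SRB, bound dye solubilized, absorbance read at 562 nm.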

DU-145 [2] = experiment: Cytotoxicity against human DU145 cells after 3 days by SRB assay; type: functional, cell-based; method in brief: as §1
KB [3] = experiment: Cytotoxicity against human KB cells after 3 days by SRB assay; type: functional, cell-based; method in brief: as §1
[4] = Cytotoxicity against human KBVIN cells after 3 days by SRB assay; type: functional, cell-based; method in brief: as §1
[5] = Inhibition of NOX-dependent ROS production in mouse BV2 cells by chemiluminescence assay; type: cell-based; conditions: BV-2
Method in brief: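 BV2 cell homogenate (50 µg) was incubated with compound for 20 min at 37 °C in the dark. Superoxide production was started with 200 µM NADPH and chemiluminescence followed for 30 min. AUC was taken as ROS production. DPI was the positive control. IC50 given as mean ± SEM of three experiments on different days using cells from different passages.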

[6] = tested on: Radical scavenging activity; experiment: Antioxidant activity assessed as inhibition of DPPH free radical scavenging activity; type: functional
[7] = biological target: Transcription factor p65 (Mus musculus) (UniProt Q04207); experiment: Inhibition of NF-kappaB p65 activation/translocation in LPS-stimulated mouse BV2 cells assessed as down regulation of iNOS at 2 to 4 uM measured after 15 to 120 mins post stimulation by Western blot analysis; type: cell-based; conditions: BV-2
Chain of Transcription factor p65 (Mus musculus) (Q04207 whole entry): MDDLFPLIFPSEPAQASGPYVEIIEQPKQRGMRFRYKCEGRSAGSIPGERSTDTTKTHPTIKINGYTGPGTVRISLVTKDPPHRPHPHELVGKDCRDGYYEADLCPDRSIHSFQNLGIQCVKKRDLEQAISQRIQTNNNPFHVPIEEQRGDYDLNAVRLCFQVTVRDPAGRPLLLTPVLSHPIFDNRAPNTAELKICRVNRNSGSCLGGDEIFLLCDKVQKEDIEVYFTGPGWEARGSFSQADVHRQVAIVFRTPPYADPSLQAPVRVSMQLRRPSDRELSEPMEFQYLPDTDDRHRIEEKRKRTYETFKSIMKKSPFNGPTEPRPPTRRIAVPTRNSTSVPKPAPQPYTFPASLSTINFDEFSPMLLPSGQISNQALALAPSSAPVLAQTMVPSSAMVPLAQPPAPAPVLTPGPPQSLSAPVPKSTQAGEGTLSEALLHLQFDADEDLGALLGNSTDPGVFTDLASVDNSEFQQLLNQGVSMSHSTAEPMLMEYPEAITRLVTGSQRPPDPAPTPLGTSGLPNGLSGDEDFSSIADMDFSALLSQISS
Method in brief: (§2)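 BV2 microglia in DMEM with 5% FBS were pretreated with compound or solvent, then stimulated with LPS 0.5 µg/mL for 15 to 120 min. Western blots were probed for iNOS, cytosolic IκBα, and cytosolic and nuclear p65. Membranes were blocked in 5% milk/PBST, primary antibody overnight at 4 °C, HRP secondary 1 h, ECL detection. Signals normalized to β-actin; at least three independent experiments.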

[8] = biological target: T1, NF-kappa-B inhibitor alpha (Mus musculus) (UniProt Q9Z1E3); experiment: Inhibition of IkappaB-alpha degradation in LPS-stimulated mouse BV2 cells at 2 to 4 uM measured after 15 to 120 mins post stimulation by Western blot analysis; type: cell-based; conditions: BV-2; method in brief: as §2
T1 sequence (whole entry): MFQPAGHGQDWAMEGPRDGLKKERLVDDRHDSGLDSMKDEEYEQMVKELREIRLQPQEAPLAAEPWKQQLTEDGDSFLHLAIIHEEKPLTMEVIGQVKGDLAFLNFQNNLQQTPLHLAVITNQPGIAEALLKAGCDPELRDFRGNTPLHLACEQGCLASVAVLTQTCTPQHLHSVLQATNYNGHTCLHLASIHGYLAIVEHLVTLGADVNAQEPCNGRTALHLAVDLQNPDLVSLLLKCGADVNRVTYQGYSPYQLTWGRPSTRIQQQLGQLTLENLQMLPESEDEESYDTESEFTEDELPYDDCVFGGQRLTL

[9] = biological target: Transcription factor p65 (Mus musculus) (UniProt Q04207); experiment: Inhibition of NF-kappaB p65 activation/translocation in LPS-stimulated mouse BV2 cells assessed as down regulation of iNOS at 1 to 2 uM measured after 15 to 120 mins post stimulation by Western blot analysis; type: cell-based; conditions: BV-2; method in brief: as §2
[10] = biological target: T1, NF-kappa-B inhibitor alpha (Mus musculus); experiment: Inhibition of IkappaB-alpha degradation in LPS-stimulated mouse BV2 cells at 1 to 2 uM measured after 15 to 120 mins post stimulation by Western blot analysis; type: cell-based; conditions: BV-2; method in brief: as §2
A549 [11] = experiment: Growth inhibition of human A549 cells at 20 ug/mL after 3 days by SRB assay; type: functional; conditions: A549, 72 h, read-out: GI
Method in brief: (§3)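 Cells grown in RPMI-1640 (10% FBS, HEPES, bicarbonate, kanamycin), trypsinized and seeded at 1500-7500 cells/well. Compound given from DMSO-diluted stock, 3 days culture. Cells fixed with cold 50% trichloroacetic acid, stained with 0.4% sulforhodamine B, dye solubilized and absorbance measured at 562 nm.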

DU-145 [12] = experiment: Growth inhibition of human DU145 cells at 20 ug/mL after 3 days by SRB assay; type: functional; conditions: DU-145, 72 h, read-out: GI; method in brief: as §3
KB [13] = experiment: Growth inhibition of human KB cells at 20 ug/mL after 3 days by SRB assay; type: functional; conditions: 72 h, read-out: GI; method in brief: as §3
[14] = Growth inhibition of human KBVIN cells at 20 ug/mL after 3 days by SRB assay; type: functional; conditions: 72 h, read-out: GI; method in brief: as §3
[15] = Homo sapiens, A549, 72 h, read-out: EC50
[16] = Homo sapiens, DU-145, 72 h, read-out: EC50
[17] = Homo sapiens, KB, 72 h, read-out: EC50
[18] = Homo sapiens, KBVIN, 72 h, read-out: EC50

| SMILES | EC50 (A549 [1]; [15]) | EC50 (DU-145 [2]; [16]) | EC50 (KB [3]; [17]) | EC50 [4, 18] | IC50 [5] | IC50 [6] | EC50 (A549 [1]; a549) | EC50 (DU-145 [2]; du-145) | EC50 (KB [3]; kb) | EC50 ([4]; kbvin) | also measured |
| --- | --- | --- | --- | --- | --- | --- | --- | --- | --- | --- | --- |
| CC(=O)c1cc(C(=O)/C=C/c2ccc3c(c2)OCO3)c(O)cc1O | 19.4 µM | 16.3 µM | 17.2 µM | 17.2 µM | 72 µM | Not Active | – | – | – | – | – |
| CC(=O)c1cc(C(=O)/C=C/C=C/c2ccccc2)c(O)cc1O | – | – | – | – | 120 µM | Not Active | Not Active | Not Active | Not Active | Not Active | – |
| COC(=O)[C@@H](N)CCCNC(=N)N[N+](=O)[O-] [L-NAME] | – | – | – | – | – | Not Active | – | – | – | – | – |
| O=C(/C=C/c1ccco1)c1cc(C(=O)/C=C/c2ccco2)c(O)cc1O | – | – | – | – | 49.6 µM | Not Active | Not Active | Not Active | Not Active | Not Active | – |
| COc1cccc(/C=C/C(=O)c2cc(C(=O)/C=C/c3cccc(OC)c3OC)c(O)cc2O)c1OC | 4.38 µM | 2.45 µM | 2.06 µM | 5.14 µM | 89 µM | Not Active | – | – | – | – | inhibition [7]: Active; inhibition [8]: Active |
| Cc1ccsc1/C=C/C(=O)c1cc(C(=O)/C=C/c2sccc2C)c(O)cc1O | – | – | – | – | 81.4 µM | Not Active | Not Active | Not Active | Not Active | Not Active | – |
| COc1cc(OC)c(OC)cc1/C=C/C(=O)c1cc(C(C)=O)c(O)cc1O | – | – | – | – | 73 µM | Not Active | Not Active | Not Active | Not Active | Not Active | – |
| c1ccc2c(c1)[I+]c1ccccc1-2 [DIPHENYLENEIODONIUM] | – | – | – | – | 0.65 µM | Not Active | – | – | – | – | – |
| O=C(/C=C/c1ccccn1)c1cc(C(=O)/C=C/c2ccccn2)c(O)cc1O | 13.7 µM | 2.85 µM | 2.93 µM | 11 µM | 76.8 µM | Not Active | – | – | – | – | – |
| COc1ccc(/C=C/C(=O)c2cc(C(=O)/C=C/c3ccc(OC)c(OC)c3)c(O)cc2O)cc1OC | 9.14 µM | 8.63 µM | 8.18 µM | 7.02 µM | 49.1 µM | Not Active | – | – | – | – | inhibition [9]: Active; inhibition [10]: Active |
| COc1ccc(/C=C/C(=O)c2cc(C(=O)/C=C/c3ccc(OC)c(OC)c3OC)c(O)cc2O)c(OC)c1OC | – | – | – | – | 70.9 µM | Not Active | Not Active | Not Active | Not Active | Not Active | – |
| O=C(/C=C/c1ccccc1)c1cc(C(=O)/C=C/c2ccccc2)c(O)cc1O | 4.08 µM | 1.7 µM | 1.62 µM | 1.57 µM | 122 µM | Not Active | – | – | – | – | – |
| COc1ccc(/C=C/C(=O)c2cc(C(=O)/C=C/c3ccc(OC)cc3)c(O)cc2O)cc1 | – | – | – | 34 µM | 150 µM | Not Active | – | – | – | – | inhibition of growth at 20 µg/mL (A549 [11]): < 50%; inhibition of growth at 20 µg/mL (DU-145 [12]): < 50%; inhibition of growth at 20 µg/mL (KB [13]): < 50% |
| COc1cccc(/C=C/C(=O)c2cc(C(=O)/C=C/c3cccc(OC)c3)c(O)cc2O)c1 | 8.76 µM | 1.86 µM | 2.88 µM | 2.07 µM | 127 µM | Not Active | – | – | – | – | – |
| COc1ccc(OC)c(/C=C/C(=O)c2cc(C(=O)/C=C/c3cc(OC)ccc3OC)c(O)cc2O)c1 | – | – | 40.1 µM | – | 95 µM | Not Active | – | – | – | – | inhibition of growth at 20 µg/mL (A549 [11]): < 50%; inhibition of growth at 20 µg/mL (DU-145 [12]): < 50%; inhibition of growth at 20 µg/mL [14]: < 50% |
| Cc1ccc(/C=C/C(=O)c2cc(C(=O)/C=C/c3ccc(C)o3)c(O)cc2O)o1 | – | – | – | – | 60.4 µM | Not Active | Not Active | Not Active | Not Active | Not Active | – |
| Cc1c(C)c2c(c(C)c1O)CCC(C)(C(=O)O)O2 (configuration not stated) [TROLOX] | – | – | – | – | – | – | – | – | – | – | IC50 ([6]; read-out: IC50): 30.2 µM |
